Test results published in ChEMBL document CHEMBL2401700, “Discovery of TD-8954, a clinical stage 5-HT(4) receptor agonist with gastrointestinal prokinetic properties” (Bioorg Med Chem Lett, 2013).

Legend:
[1] = molecular target: T1, 5-hydroxytryptamine receptor 3A (Homo sapiens, UniProt P46098); test: Binding affinity to human recombinant 5HT3 receptor
T1 sequence (P46098 whole entry): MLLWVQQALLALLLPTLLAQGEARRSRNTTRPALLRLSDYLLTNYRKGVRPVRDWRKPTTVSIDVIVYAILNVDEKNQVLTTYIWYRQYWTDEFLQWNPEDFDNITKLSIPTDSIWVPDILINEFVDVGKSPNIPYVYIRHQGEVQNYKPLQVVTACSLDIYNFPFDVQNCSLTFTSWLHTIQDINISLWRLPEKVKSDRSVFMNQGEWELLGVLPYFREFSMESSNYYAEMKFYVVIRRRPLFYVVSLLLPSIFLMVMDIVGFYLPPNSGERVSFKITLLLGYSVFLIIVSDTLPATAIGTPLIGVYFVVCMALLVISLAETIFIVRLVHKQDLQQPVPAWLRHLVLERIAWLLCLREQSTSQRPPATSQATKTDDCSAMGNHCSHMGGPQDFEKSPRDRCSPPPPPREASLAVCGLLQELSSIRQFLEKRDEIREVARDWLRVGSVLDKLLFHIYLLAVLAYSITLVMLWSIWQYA

[2] = molecular target: T2, 5-hydroxytryptamine receptor 4 (Homo sapiens, UniProt Q13639); test: Binding affinity to human recombinant 5HT4 receptor
T2 sequence (Q13639 whole entry): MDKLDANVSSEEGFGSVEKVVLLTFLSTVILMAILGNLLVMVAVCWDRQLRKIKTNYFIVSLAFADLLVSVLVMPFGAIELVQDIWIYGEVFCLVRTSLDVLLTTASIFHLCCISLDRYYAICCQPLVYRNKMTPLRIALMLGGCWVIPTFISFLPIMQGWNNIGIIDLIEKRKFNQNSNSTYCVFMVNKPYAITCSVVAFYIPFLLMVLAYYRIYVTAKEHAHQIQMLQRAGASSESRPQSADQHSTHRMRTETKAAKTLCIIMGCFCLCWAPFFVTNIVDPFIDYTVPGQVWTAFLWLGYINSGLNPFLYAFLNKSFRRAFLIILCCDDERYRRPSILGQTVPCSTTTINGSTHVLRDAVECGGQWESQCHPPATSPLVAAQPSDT

[3] = Half life in rat liver micrososmes; format: ADME, Microsome; settings: liver microsomes
[4] = molecular target: T2, 5-hydroxytryptamine receptor 4; test: Agonist activity at human recombinant 5HT4 receptor assessed as cAMP accumulation relative to 5-HT; format: functional
Outline: (§1)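 cAMP accumulation in cells expressing human recombinant 5-HT4 receptor, reported as pEC50 with intrinsic activity as % of the maximum response achieved by 5-HT.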

[5] = molecular target: T2, 5-hydroxytryptamine receptor 4; test: Agonist activity at human recombinant 5HT4 receptor assessed as cAMP accumulation; format: functional; outline: as §1
[6] = Permeability across human Caco2 cells; format: ADME, cell-based; settings: Caco-2, read-out: Kp
hERG (KCNH2) = hERG (KCNH2) (Homo sapiens, UniProt Q12809); test: Inhibition of human ERG channel at 3 uM
Chain of hERG (KCNH2) (Q12809 whole entry): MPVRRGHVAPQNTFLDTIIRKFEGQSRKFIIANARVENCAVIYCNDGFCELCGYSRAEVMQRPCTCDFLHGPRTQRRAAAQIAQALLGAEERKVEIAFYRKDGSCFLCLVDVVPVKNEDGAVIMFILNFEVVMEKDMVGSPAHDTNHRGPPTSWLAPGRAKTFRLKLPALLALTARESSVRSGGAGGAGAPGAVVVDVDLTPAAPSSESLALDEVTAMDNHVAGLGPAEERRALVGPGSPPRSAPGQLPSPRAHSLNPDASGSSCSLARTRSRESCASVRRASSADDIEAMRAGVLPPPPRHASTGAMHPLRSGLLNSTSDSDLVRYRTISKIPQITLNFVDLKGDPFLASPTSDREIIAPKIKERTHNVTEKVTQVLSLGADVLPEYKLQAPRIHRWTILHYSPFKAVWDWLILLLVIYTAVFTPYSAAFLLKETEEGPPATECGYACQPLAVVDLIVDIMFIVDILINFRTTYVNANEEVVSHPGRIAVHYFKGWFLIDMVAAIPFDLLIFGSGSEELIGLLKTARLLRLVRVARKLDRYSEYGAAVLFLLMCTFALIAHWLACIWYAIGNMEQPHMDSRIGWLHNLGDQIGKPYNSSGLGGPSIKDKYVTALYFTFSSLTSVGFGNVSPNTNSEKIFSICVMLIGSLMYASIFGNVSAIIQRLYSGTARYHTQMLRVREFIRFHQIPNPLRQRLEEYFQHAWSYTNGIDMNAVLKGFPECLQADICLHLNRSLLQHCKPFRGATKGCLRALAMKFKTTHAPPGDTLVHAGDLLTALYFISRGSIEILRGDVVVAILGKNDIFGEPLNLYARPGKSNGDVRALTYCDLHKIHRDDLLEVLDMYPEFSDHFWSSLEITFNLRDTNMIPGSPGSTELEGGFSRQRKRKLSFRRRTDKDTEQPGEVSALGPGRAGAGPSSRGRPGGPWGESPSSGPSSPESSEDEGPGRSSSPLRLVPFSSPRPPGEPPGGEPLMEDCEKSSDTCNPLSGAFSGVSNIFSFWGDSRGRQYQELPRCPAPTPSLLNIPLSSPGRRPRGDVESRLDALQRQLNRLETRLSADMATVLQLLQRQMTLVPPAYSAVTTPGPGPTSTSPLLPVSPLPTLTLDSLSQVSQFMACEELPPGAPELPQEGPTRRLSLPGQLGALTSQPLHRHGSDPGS

Rattus norvegicus = test: Agonist activity at 5HT4 receptor in ID dosed rat assessed as dose required to cause esophageal relaxation of 0.1 mm; format: functional
Outline: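 Anesthetized rats dosed intraduodenally over about 0.01–10 mg/kg. Esophageal relaxation was tracked by digital sonomicrometry as the change in inter-crystal distance (mm), n = 4–6. An ED50 was derived from the dose–response, and the dose giving a 0.1 mm relaxation response was calculated.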

[7] = Cardiotoxicity in dog coronary artery assessed as coronary artery constriction; format: toxicity, tissue-based, Canis lupus familiaris
[8] = molecular target: 5-hydroxytryptamine receptor 2B (Homo sapiens, UniProt P41595); test: Binding affinity to serotonin 5-HT2B receptor (unknown origin)
Chain of 5-hydroxytryptamine receptor 2B (P41595 whole entry): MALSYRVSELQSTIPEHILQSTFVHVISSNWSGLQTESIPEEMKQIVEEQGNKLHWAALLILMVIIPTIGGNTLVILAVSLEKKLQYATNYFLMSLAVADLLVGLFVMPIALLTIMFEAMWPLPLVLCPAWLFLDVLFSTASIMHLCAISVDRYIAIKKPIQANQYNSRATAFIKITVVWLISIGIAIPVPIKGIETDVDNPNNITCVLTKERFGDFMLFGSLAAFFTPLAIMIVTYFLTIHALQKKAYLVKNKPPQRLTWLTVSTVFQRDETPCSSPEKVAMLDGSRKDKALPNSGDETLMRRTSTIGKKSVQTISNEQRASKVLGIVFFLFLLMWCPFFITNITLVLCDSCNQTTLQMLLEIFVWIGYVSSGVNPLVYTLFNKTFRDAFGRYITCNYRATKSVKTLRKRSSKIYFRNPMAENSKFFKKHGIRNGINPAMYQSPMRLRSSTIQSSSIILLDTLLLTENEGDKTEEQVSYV

[9] = molecular target: 5-hydroxytryptamine receptor 2A (Homo sapiens, UniProt P28223); test: Binding affinity to serotonin 5-HT2A receptor (unknown origin)
Chain of 5-hydroxytryptamine receptor 2A (P28223 whole entry): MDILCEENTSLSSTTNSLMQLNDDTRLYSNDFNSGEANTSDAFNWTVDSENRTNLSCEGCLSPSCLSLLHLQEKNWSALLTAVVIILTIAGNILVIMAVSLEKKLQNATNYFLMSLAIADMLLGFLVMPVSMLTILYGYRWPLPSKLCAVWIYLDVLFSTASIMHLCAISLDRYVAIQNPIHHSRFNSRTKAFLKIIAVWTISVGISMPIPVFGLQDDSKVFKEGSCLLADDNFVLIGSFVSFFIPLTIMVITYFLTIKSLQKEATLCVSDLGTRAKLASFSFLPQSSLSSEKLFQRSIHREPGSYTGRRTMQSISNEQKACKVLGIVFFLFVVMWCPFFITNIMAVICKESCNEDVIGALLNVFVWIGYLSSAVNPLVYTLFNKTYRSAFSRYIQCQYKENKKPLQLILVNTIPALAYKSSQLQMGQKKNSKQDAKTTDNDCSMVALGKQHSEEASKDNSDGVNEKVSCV

[10] = molecular target: T3, 5-hydroxytryptamine receptor 7 (Homo sapiens, UniProt P34969); test: Binding affinity to serotonin 5-HT7 receptor (unknown origin)
T3 sequence (P34969 whole entry): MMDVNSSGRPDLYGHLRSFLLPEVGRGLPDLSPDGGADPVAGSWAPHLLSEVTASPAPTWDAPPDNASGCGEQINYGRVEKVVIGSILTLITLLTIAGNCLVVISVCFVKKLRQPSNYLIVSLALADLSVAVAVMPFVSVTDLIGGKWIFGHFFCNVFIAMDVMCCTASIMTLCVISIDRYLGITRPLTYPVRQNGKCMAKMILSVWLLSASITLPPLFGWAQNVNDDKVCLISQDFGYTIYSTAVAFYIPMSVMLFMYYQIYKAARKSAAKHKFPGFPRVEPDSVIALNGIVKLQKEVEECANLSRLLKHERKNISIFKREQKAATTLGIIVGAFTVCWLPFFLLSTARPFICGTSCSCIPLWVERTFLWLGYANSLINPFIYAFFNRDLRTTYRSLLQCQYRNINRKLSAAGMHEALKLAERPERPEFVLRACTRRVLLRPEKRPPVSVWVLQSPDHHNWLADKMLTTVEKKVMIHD

[11] = molecular target: 5-hydroxytryptamine receptor 1D (Homo sapiens, UniProt P28221); test: Binding affinity to serotonin 5-HT1D receptor (unknown origin)
Chain of 5-hydroxytryptamine receptor 1D (P28221 whole entry): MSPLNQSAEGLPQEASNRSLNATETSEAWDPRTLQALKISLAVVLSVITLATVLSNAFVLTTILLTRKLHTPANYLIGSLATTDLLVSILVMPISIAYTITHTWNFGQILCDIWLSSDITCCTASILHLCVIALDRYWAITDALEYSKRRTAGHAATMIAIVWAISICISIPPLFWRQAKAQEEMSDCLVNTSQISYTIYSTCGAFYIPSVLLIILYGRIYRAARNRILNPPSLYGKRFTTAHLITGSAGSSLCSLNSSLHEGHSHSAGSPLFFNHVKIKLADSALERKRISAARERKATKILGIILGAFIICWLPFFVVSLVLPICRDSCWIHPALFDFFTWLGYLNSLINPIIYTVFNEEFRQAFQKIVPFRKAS

[12] = molecular target: T4, 5-hydroxytryptamine receptor 2C (Homo sapiens, UniProt P28335); test: Binding affinity to serotonin 5-HT2C receptor (unknown origin)
T4 sequence (P28335 whole entry): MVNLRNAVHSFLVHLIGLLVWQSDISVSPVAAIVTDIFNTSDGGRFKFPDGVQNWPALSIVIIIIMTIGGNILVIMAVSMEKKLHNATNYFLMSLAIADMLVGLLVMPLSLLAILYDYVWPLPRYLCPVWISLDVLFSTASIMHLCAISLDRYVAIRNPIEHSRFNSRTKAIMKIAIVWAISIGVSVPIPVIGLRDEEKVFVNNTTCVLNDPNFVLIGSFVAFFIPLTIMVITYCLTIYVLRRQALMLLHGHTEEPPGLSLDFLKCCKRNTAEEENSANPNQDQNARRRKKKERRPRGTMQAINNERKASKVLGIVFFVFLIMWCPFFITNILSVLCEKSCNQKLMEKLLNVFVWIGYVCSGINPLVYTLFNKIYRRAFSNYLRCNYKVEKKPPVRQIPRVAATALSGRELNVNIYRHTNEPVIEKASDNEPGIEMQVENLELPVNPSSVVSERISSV

[13] = molecular target: T1, 5-hydroxytryptamine receptor 3A; test: Binding affinity to serotonin 5-HT3 receptor (unknown origin)
[14] = molecular target: T3, 5-hydroxytryptamine receptor 7; test: Binding affinity to human serotonin 5-HT7 receptor
[15] = molecular target: T5, 5-hydroxytryptamine receptor 1A (Homo sapiens, UniProt P08908); test: Binding affinity to human serotonin 5-HT1A receptor
T5 sequence (P08908 whole entry): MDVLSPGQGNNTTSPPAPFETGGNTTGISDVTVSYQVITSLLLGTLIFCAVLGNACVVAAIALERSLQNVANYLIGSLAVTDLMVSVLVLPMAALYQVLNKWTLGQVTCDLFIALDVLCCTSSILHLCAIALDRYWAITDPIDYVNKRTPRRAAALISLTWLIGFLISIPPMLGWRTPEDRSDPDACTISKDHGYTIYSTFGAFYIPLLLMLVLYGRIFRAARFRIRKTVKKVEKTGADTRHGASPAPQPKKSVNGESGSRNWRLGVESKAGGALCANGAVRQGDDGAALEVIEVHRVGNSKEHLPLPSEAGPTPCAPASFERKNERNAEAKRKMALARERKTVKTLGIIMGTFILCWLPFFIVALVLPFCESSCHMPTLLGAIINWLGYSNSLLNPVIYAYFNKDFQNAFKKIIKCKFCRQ

Row | Ki [1] [nM] | Ki [2] [nM] | half-life [3] [h] | Intrinsic activity [4] [%] | EC50 [5] [nM] | Papp [6] [×10⁻⁶ cm/s] | Structure (SMILES) | further results
1 | 100000 | 0.501 | 1.47 | 63 | 1 | 5 | CC(C)c1nc2c(C(=O)NCC3CCN(CC4CCN(S(C)(=O)=O)CC4)CC3)cccc2[nH]1 | inhibition at 3 µM (hERG (KCNH2)): 8%
2 | 100000 | 1 | > 1.5 | 87 | 1.58 | 6 | CC(=O)N1CCC(CN2CCC(CNC(=O)c3cccc4[nH]c(C(C)C)nc34)CC2)CC1 | inhibition at 3 µM (hERG (KCNH2)): 22%
3 | 50100 | 3.98 | 1.32 | – | 2 | 2 | COC(=O)N(C)CC(O)CN1CCC(CNC(=O)c2cccc3nc(C(C)C)[nH]c23)CC1 (stereo not given) | –
4 | 1260 | 0.316 | – | 0 | – | – | CC(C)c1nc2c(C(=O)NCC3CCN(CC(O)CN4CCN(S(C)(=O)=O)CC4)CC3)cc(Cl)cc2[nH]1 (stereo not given) | –
5 | 63100 | 3.98 | > 1.5 | – | 1.58 | – | CC(=O)N(C)CC(O)CN1CCC(CNC(=O)c2cccc3nc(C(C)C)[nH]c23)CC1 (stereo not given) | –
6 | 79400 | 0.501 | – | 22 | 1 | – | CCc1nc2c(C(=O)NCC3CCN(CC(O)CN4CCN(S(C)(=O)=O)CC4)CC3)cccc2[nH]1 (stereo not given) | –
7 | – | – | – | 76 | – | – | CC(=O)N1CCN(CCN2CCC(CNC(=O)c3cccc4[nH]c(C(C)C)nc34)CC2)CC1 | –
8 | 50100 | 0.501 | > 1.5 | 64 | 0.631 | 2.1 | CS(=O)(=O)N1CCN(CC(O)CN2CCC(CNC(=O)c3cccc4[nH]c(C5CC5)nc34)CC2)CC1 (stereo not given) | –
9 | 100000 | 0.794 | > 1.5 | 64 | 0.794 | 4 | CC(C)c1nc2c(C(=O)NCC3CCN(CCN4CCN(S(C)(=O)=O)CC4)CC3)cccc2[nH]1 | –
10 | 39800 | 5.01 | > 1.5 | – | 3.16 | – | CC(=O)N1CCN(CCN2CCC(CNC(=O)c3cccc4nc(C(C)C)[nH]c34)CC2)CC1 | –
11 | – | – | – | 83 | – | – | CC(C)c1nc2c(C(=O)NCC3CCN(CC(O)CN(C)S(C)(=O)=O)CC3)cccc2[nH]1 (stereo not given) | –
12 | 63100 | 251 | – | 7 | 631 | – | CS(=O)(=O)N1CCN(CC(O)CN2CCC(NC(=O)c3cccc4[nH]cnc34)CC2)CC1 (stereo not given) | –
13 | 7940 | 2 | – | – | 0.794 | – | CC(F)(F)c1nc2cccc(C(=O)NCC3CCN(CC(O)CN4CCN(S(C)(=O)=O)CC4)CC3)c2[nH]1 (stereo not given) | –
14 | 79400 | 1.26 | > 1.5 | – | 0.398 | 1 | CC(C)c1nc2cccc(C(=O)NCC3CCN(CC(O)CN(C)S(C)(=O)=O)CC3)c2[nH]1 (stereo not given) | –
15 | 79400 | 1.58 | > 1.5 | 72 | 1.58 | 9 | COC(=O)N1CCN(CCN2CCC(CNC(=O)c3cccc4[nH]c(C(C)C)nc34)CC2)CC1 | –
16 | – | – | – | 59 | – | – | CC(F)(F)c1nc2c(C(=O)NCC3CCN(CC(O)CN4CCN(S(C)(=O)=O)CC4)CC3)cccc2[nH]1 (stereo not given) | –
17 | – | – | – | 94 | – | – | CC(C)(C)c1nc2c(C(=O)NCC3CCN(CC(O)CN4CCN(S(C)(=O)=O)CC4)CC3)cccc2[nH]1 (stereo not given) | –
18 | – | – | – | 64 | – | – | CC(=O)N(C)CC(O)CN1CCC(CNC(=O)c2cccc3[nH]c(C(C)C)nc23)CC1 (stereo not given) | –
19 | 50100 | 6.31 | – | – | 10 | – | CS(=O)(=O)N1CCN(CC(O)CN2CCC(CNC(=O)c3cccc4nc[nH]c34)CC2)CC1 (stereo not given) | –
20 | – | – | – | 6 | – | – | CS(=O)(=O)N1CCN(CC(O)CN2CCC(CNC(=O)c3cccc4[nH]cnc34)CC2)CC1 (stereo not given) | –
21 | – | – | – | 64 | – | – | COC(=O)N(C)CC(O)CN1CCC(CNC(=O)c2cccc3[nH]c(C(C)C)nc23)CC1 (stereo not given) | –
22 | 79400 | 0.501 | > 1.5 | 61 | 0.631 | 0.2 | CC(C)c1nc2c(C(=O)NCC3CCN(CC(O)CN4CCN(S(C)(=O)=O)CC4)CC3)cccc2[nH]1 (stereo not given) | inhibition at 3 µM (hERG (KCNH2)): 5%
23 | 2000 | – | 0.783 | 71 | – | – | COc1cc(N)c(Cl)cc1C(=O)NC1CCN(CCCOc2ccc(F)cc2)CC1OC (racemic) [CISAPRIDE] | Ki [13]: 2000 nM; Activity (Rattus norvegicus): 2.66 mg/kg; Ki [14]: 1000 nM; Ki [15]: 794 nM
24 | 39800 | 12.6 | > 1.5 | – | 3.16 | 0.5 | CC(C)(C)c1nc2cccc(C(=O)NCC3CCN(CC(O)CN4CCN(S(C)(=O)=O)CC4)CC3)c2[nH]1 (stereo not given) | –
25 | 15800 | 1.26 | – | 41 | 1.58 | – | CS(=O)(=O)N1CCN(CC(O)CN2CCC(CNC(=O)c3cccc4[nH]c(-c5ccccc5)nc34)CC2)CC1 (stereo not given) | –

Row | Structure (SMILES) | Ki [1] [nM] | Ki [2] [nM] | half-life [3] [h] | Intrinsic activity [4] [%] | EC50 [5] [nM] | Papp [6] [×10⁻⁶ cm/s] | further results
26 | CS(=O)(=O)N1CCN(CC(O)CN2[C@@H]3CC[C@H]2C[C@@H](NC(=O)c2cccc4[nH]cnc24)C3)CC1 (stereo not given in full) | – | – | – | 54 | – | – | –
27 | CS(=O)(=O)N1CCN(CC(O)CN2[C@@H]3CC[C@H]2C[C@@H](NC(=O)c2cccc4nc[nH]c24)C3)CC1 (stereo not given in full) | 20000 | 316 | – | – | 251 | – | –
28 | CCCCCNC(=N)N/N=C/c1c[nH]c2ccc(OC)cc12 [TEGASEROD] | 2510 | – | > 1.5 | – | – | – | Activity (Rattus norvegicus): 2.43 mg/kg; Activity [7]: Toxic; Ki [8]: < 2 nM; Ki [9]: < 100 nM; Ki [10]: < 100 nM; Ki [11]: < 100 nM; Ki [12]: < 100 nM
